Results on 21 compounds are retold here after ChEMBL document CHEMBL2434889, “New orally effective 3-(2-nitro)phenylpropanamide analgesic derivatives: synthesis and antinociceptive evaluation” (Eur J Med Chem, 2013).

Activity calls are given as the source filed them.

Data set [1] has as its system Mus musculus. Put plainly: Toxicity in mouse at 3 mg/kg, ip. The data set is classed as organism-based. The arrangement: dose 3 mg/kg, route intraperitoneal. The following applies: in vivo.
The test system of data set [2] is Mus musculus. Kind of data set: Antinociceptive activity in mouse assessed as inhibition of acetic acid-induced writhing response at 3 mg/kg, ip after 10 mins measured for 10 mins. The following applies: route intraperitoneal. The data set is classed as functional. In a few lines: (§1)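 Mice (20–24 g) dosed intraperitoneally, then given 0.5% aqueous acetic acid i.p. at 10 ml/kg. Stretches (back arching, pelvic rotation, hind-limb extension) were counted in an observation beaker for 10 min, starting 10 min after the acid. % inhibition is versus the control group. n = 50 mice for control and reference groups, 10 per other treatment. ANOVA with Fisher PLSD.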
Background: In writhing tests, fewer writhes than in controls are read as antinociception.

Data set [3] deals with Mus musculus. Put plainly: Antinociceptive activity in mouse assessed as inhibition of acetic acid-induced writhing response at 100 umol/kg, ip after 10 mins measured for 10 mins. It counts as functional. In a few lines:
as §1

In data set [4] the test system is Mus musculus. Put plainly: Antinociceptive activity in mouse assessed as inhibition of acetic acid-induced writhing response at 100 umol/kg, po after 10 mins measured for 10 mins. The data set is classed as functional. The method in brief:
(§2)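 Oral dosing, with 8 mice per treatment group. Writhing was induced by 0.5% aqueous acetic acid i.p. (10 ml/kg). Stretches were tallied over 10 min, beginning 10 min after the acid. % inhibition of constrictions is relative to the control group. Statistics by ANOVA and Fisher PLSD.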

Data set [5] concerns Mus musculus. Kind of data set: Antinociceptive activity in mouse assessed as inhibition of acetic acid-induced writhing response at 15 mg/kg, ip after 10 mins measured for 10 mins. The data set is classed as functional. Particulars: route intraperitoneal. In a few lines: as §1
The test system of data set [6] is Mus musculus. Kind of data set: Toxicity in mouse assessed as effect on locomotion at 33 to 100 umol/kg, ip measured after 25 to 35 mins. It counts as organism-based. Particulars: in vivo. In a few lines:
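Mice were injected ip with drug or saline and returned at once to photocell-beam cages for 1 h. Horizontal locomotion was scored as cage crossings and analysed over 25–35 min post-treatment, the same window as the writhing counts. Methylphenidate 10 mg/kg and haloperidol 0.5 mg/kg served as stimulant and depressant references. Statistics by Fisher PLSD.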

For data set [7], the system named is Mus musculus. Kind of data set: Antinociceptive activity in mouse assessed as increase of forepaw licking latency at 100 umol/kg, ip measured after 15 to 60 mins by hot plate test. The data set is classed as functional, organism-based. In a few lines:
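Hot-plate test at 55 °C with groups of 10 mice. Latency to forepaw licking was timed by stopwatch. Baseline was read twice before injection, and only mice reacting within 4–12 s were used. Readings were taken at 15, 30, 45 and 60 min after ip dosing, with a 30 s cutoff. Vehicle was physiological serum; morphine 5 mg/kg served as reference. Data are mean ± SEM, one-way ANOVA with Fisher PLSD.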
(Thermal pain tests record how soon the animal reacts.)

The test system of data set [8] is Mus musculus. Kind of data set: Antinociceptive activity in mouse assessed as inhibition of acetic acid-induced writhing response at 33.3 umol/kg, po after 10 mins measured for 10 mins. The data set is classed as functional. In a few lines:
as §2

Data set [9] concerns Mus musculus. Put plainly: Antinociceptive activity in mouse assessed as inhibition of acetic acid-induced writhing response at 10 umol/kg, po after 10 mins measured for 10 mins. It counts as functional. The method in brief:
as §2

For `O=C(CCc1cc2c(cc1[N+](=O)[O-])OCO2)N1CCCCC1`, the Activity entry with Mus musculus [1] is “Non-toxic”. Besides, the inhibition in vivo (as a rule, how much of the control response was suppressed) at 3 mg/kg in the data set with Mus musculus [2] amounted to 25.2%. Besides, in the data set with Mus musculus [3], the inhibition in vivo at 100 µmol/kg is 44.8%.

Turning to `COc1ccc(N2CCN(C(=O)CCc3ccc4c(c3)OCO4)CC2)cc1`, the Activity result in the data set on Mus musculus [1] is listed as “Non-toxic”. For the same compound, the inhibition in vivo at 3 mg/kg with Mus musculus [2] stood at 2.4%.

In the case of `NC(=O)CCc1cc2c(cc1[N+](=O)[O-])OCO2`, in the data set on Mus musculus [1], the Activity result was “Non-toxic”. Besides, in the data set on Mus musculus [2], the inhibition in vivo at 3 mg/kg came to 14.8%.

`COc1ccc(N2CCN(C(=O)CCc3cc4c(cc3N)OCO4)CC2)cc1`: the Activity result with Mus musculus [1] was “Non-toxic”. In the data set on Mus musculus [2], the inhibition in vivo at 3 mg/kg amounted to 21.5%.

In the case of `COc1ccccc1N1CCN(C(=O)CCc2cc3c(cc2[N+](=O)[O-])OCO3)CC1`, the Activity result in the data set on Mus musculus [1] is on record as “Non-toxic”. In the data set with Mus musculus [2], the inhibition in vivo at 3 mg/kg was found to be 4.8%.

`O=C(CCc1cc2c(cc1[N+](=O)[O-])OCO2)Nc1ccccc1`: the Activity entry in the data set on Mus musculus [1] was “Non-toxic”. Further, the inhibition in vivo at 3 mg/kg in the data set on Mus musculus [2] amounted to 12.9%.

For the compound `O=C(CCc1cc2c(cc1[N+](=O)[O-])OCO2)N1CCN(c2ccccc2)CC1`, in the data set on Mus musculus [1], the Activity entry is reported as “Non-toxic”. Further, in the data set on Mus musculus [2], the inhibition in vivo at 3 mg/kg was 21.5%.

Regarding `O=C(CCc1cc2c(cc1[N+](=O)[O-])OCO2)N1CCN(c2ccc(Cl)c(Cl)c2)CC1`, the Activity result in the data set on Mus musculus [1] is listed as “Non-toxic”. Also, in the data set with Mus musculus [2], the inhibition in vivo at 3 mg/kg was 22%.

Take `O=C(CCc1cc2c(cc1[N+](=O)[O-])OCO2)N1CCOCC1`: in the data set on Mus musculus [1], the Activity entry was “Non-toxic”. Further, the inhibition in vivo at 3 mg/kg in the data set on Mus musculus [2] was found to be 31.4%.

Regarding `CC1CCCCN1C(=O)CCc1ccc2c(c1)OCO2` (configuration not stated), in the data set on Mus musculus [1], the Activity entry is “Non-toxic”. For the same compound, the inhibition in vivo at 3 mg/kg in the data set with Mus musculus [2] was determined as 20.1%.

Turning to `COc1ccc(CCC(=O)N2CCCCC2)cc1OC`, in the data set with Mus musculus [1], the Activity entry is on record as “Non-toxic”. Also, the inhibition in vivo at 3 mg/kg in the data set on Mus musculus [2] was under 0%.

On to `O=C(CCc1ccc2c(c1)OCO2)N1CCCCC1`, for which the Activity result with Mus musculus [1] is “Non-toxic”. The inhibition in vivo at 3 mg/kg with Mus musculus [2] stood at 53%.

Take `O=C(CCc1cc2c(cc1[N+](=O)[O-])OCO2)Nc1ccccn1`: the Activity result in the data set with Mus musculus [1] is on record as “Non-toxic”. Moreover, in the data set on Mus musculus [2], the inhibition in vivo at 3 mg/kg was determined as 10%.

For `O=C(CCc1cc2c(cc1[N+](=O)[O-])OCO2)N1CCN(CCO)CC1`, the Activity result in the data set on Mus musculus [1] was “Non-toxic”. Moreover, the inhibition in vivo at 3 mg/kg in the data set on Mus musculus [2] turned out to be 32.9%.

As to `CC(=O)Oc1ccccc1C(=O)O` [ASPIRIN], the inhibition in vivo at 100 µmol/kg in the data set with Mus musculus [4] is 31.2%; with Mus musculus [3] it was 59%. Also, the inhibition in vivo at 15 mg/kg in the data set with Mus musculus [5] is 62.3%.

For the compound `COc1ccc(N2CCN(C(=O)CCc3cc4c(cc3[N+](=O)[O-])OCO4)CC2)cc1`, the Activity result in the data set with Mus musculus [6] and in the data set with Mus musculus [1] was “Non-toxic” throughout. For the same compound, in the data set with Mus musculus [7], the outcome was inactive. The figures for the inhibition in vivo at 100 µmol/kg in the data set on Mus musculus [4] and in the data set on Mus musculus [3] were 40% and 50%, respectively. Further, the inhibition in vivo at 33.3 µmol/kg in the data set with Mus musculus [8] came to 35.7%. Moreover, the inhibition in vivo at 10 µmol/kg in the data set on Mus musculus [9] amounted to 28.6%. Besides, in the data set with Mus musculus [2], the inhibition in vivo at 3 mg/kg stood at 37.2%.

For `CCCCCCNC(=O)CCc1cc2c(cc1[N+](=O)[O-])OCO2`, the Activity result in the data set on Mus musculus [1] is “Non-toxic”. Besides, in the data set on Mus musculus [2], the inhibition in vivo at 3 mg/kg came to 38.6%. The inhibition in vivo at 100 µmol/kg in the data set with Mus musculus [3] came out at 26%.

For `COc1cc(CCC(=O)N2CCOCC2)c([N+](=O)[O-])cc1OC`, in the data set with Mus musculus [1], the Activity entry is given as “Non-toxic”. In the data set with Mus musculus [2], the inhibition in vivo at 3 mg/kg worked out at 15.3%.

For `COc1cc(CCC(=O)N2CCCCC2)c([N+](=O)[O-])cc1OC`, the Activity entry with Mus musculus [1] was “Non-toxic”. Also, in the data set on Mus musculus [2], the inhibition in vivo at 3 mg/kg came out at 33%. Also, in the data set on Mus musculus [3], the inhibition in vivo at 100 µmol/kg came to 39.1%.

As to `O=C(CCc1cc2c(cc1[N+](=O)[O-])OCO2)N1CCN(c2ccc(F)cc2)CC1`, in the data set on Mus musculus [1], the Activity entry was “Non-toxic”. In addition, the inhibition in vivo at 3 mg/kg with Mus musculus [2] was 14.3%.

In the case of `CCOC(=O)CCc1cc2c(cc1[N+](=O)[O-])OCO2`, the Activity entry with Mus musculus [1] was “Non-toxic”. Moreover, the inhibition in vivo at 3 mg/kg in the data set on Mus musculus [2] was 40.5%.
